Activity calls are given as the source filed them. The rule behind the calls is not given here.

Activity, IC50 and IC90 data for 13 molecules are collected here from ChEMBL document CHEMBL1250500, “E-2-[3-(3,4-dichlorophenyl)-1-oxo-2-propenyl]-3-methylquinoxaline-1,4-dioxide: a lead antitubercular agent which alters mitochondrial respiration in rat liver” (Eur J Med Chem, 2010).

The first assay is filed under the species Rattus norvegicus. The assay is described as follows: Induction of rat liver mitochondria respiration assessed as consumption of oxygen by polarography. The format is functional. A digest of the protocol:
(§1)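 Liver mitochondria isolated from a rat anesthetized with isoflurane and decapitated. Oxygen consumption measured polarographically. Compounds tested at 1, 5 and 10 μM, added in 4 μL DMSO. A DMSO-only (4 μL) solvent control was run alongside.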
For the molecule `Cc1c(C(=O)/C=C/c2ccc(Cl)c(Cl)c2)[n+]([O-])c2ccccc2[n+]1[O-]`, the Activity result was “Dose-dependent effect”.

Another assay is filed under the species Rattus norvegicus. The assay is described as follows: Induction of rat liver mitochondria respiration assessed as consumption of oxygen at 1 to 10 uM by polarography. Type of assay: functional. Put shortly:
as §1
On to `CC(=O)c1c(C)[n+]([O-])c2ccccc2[n+]1[O-]` [MEQUINDOX], for which the outcome was inactive.

A further assay relates to Mycobacterium tuberculosis. The assay is described as follows: Antitubercular activity against Mycobacterium tuberculosis H37Rv ATCC 27294 by microplate alamar blue assay. Type of assay: functional, organism-based. A digest of the protocol:
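Broth microdilution in BACTEC 12B medium, with Alamar Blue read-out.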
A word on the IC50: it is the midpoint of a concentration-inhibition curve. One may read the IC90 as the point of the concentration-response curve where the effect stands at 90%. Read a high IC90 as a need for much substance. In the case of `Cc1c(C(=O)/C=C/c2ccc(F)cc2)[n+]([O-])c2ccccc2[n+]1[O-]`, the IC50 is 5.83 µM and the 90% effect level (IC90) was put at 10.7 µM.

`Cc1c(C(=O)/C=C/c2ccc(Cl)c(Cl)c2)[n+]([O-])c2ccccc2[n+]1[O-]` had a concentration for half-maximal inhibition (IC50) of 1.03 µM and a 90% effect concentration (IC90) of 1.53 µM.

Molecule `COc1cc(/C=C/C(=O)c2c(C)[n+]([O-])c3ccccc3[n+]2[O-])cc(OC)c1OC` yielded an IC50 of 6.88 µM and a 90% effect concentration (IC90) of 11.9 µM.

In turn, `Cc1ccc(/C=C/C(=O)c2c(C)[n+]([O-])c3ccccc3[n+]2[O-])cc1` gave an IC50 of 5.58 µM and a concentration for an effect of 90% (IC90) of 9.44 µM.

With `COc1ccc(/C=C/C(=O)c2c(C)[n+]([O-])c3ccccc3[n+]2[O-])cc1OC`, the IC50 came out at 9.15 µM and the concentration for an effect of 90% (IC90) came to 17.2 µM.

On to `Cc1c(C(=O)/C=C/c2ccc([N+](=O)[O-])cc2)[n+]([O-])c2ccccc2[n+]1[O-]`, for which the 50% inhibitory concentration (IC50) is greater than 250 µM and the 90% effect concentration (IC90) is greater than 250 µM.

For `CC(=O)c1c(C)[n+]([O-])c2ccccc2[n+]1[O-]` [MEQUINDOX], half-maximal inhibition (IC50) required 6.83 µM and it took 7.89 µM to reach the 90% level (IC90).

Consider `Cc1c(C(=O)/C=C/c2ccc(Cl)cc2)[n+]([O-])c2ccccc2[n+]1[O-]`, for which the half-inhibitory concentration (IC50) came to 2.64 µM and the IC90 stood at 4.12 µM.

The molecule `COc1ccc(/C=C/C(=O)c2c(C)[n+]([O-])c3ccccc3[n+]2[O-])cc1` came in with an IC50 of 23.1 µM and an IC90 of 40.2 µM.

In the case of `Cc1c(C(=O)/C=C/c2ccc3c(c2)OCO3)[n+]([O-])c2ccccc2[n+]1[O-]`, the IC50 turned out to be 19.7 µM and the 90% effect level (IC90) was put at 35.8 µM.

`Cc1c(C(=O)/C=C/c2ccc(Br)cc2)[n+]([O-])c2ccccc2[n+]1[O-]` yielded an IC50 of 3.71 µM and a 90% effect concentration (IC90) greater than 250 µM.

In turn, `Cc1c(C(=O)/C=C/c2ccccc2)[n+]([O-])c2ccccc2[n+]1[O-]` gave an IC50 of 3.88 µM and an IC90 of 6.12 µM.

The molecule `Cc1c(C(=O)/C=C/c2cccc([N+](=O)[O-])c2)[n+]([O-])c2ccccc2[n+]1[O-]` showed an IC50 of 2.18 µM and a 90% effect concentration (IC90) of 2.39 µM.
